Assay results taken from ChEMBL document CHEMBL5696442, “Discovery of type II inhibitors of TGFβ-activated kinase 1 (TAK1) and mitogen-activated protein kinase kinase kinase kinase 2 (MAP4K2)” (J Med Chem, 2015).

Legend:
[1] = target: Tyrosine-protein kinase ABL2 (Homo sapiens, UniProt P42684); assay: Inhibition of ARG ACT labeling site in human Huh-7 cell lysate at 1 uM by KiNativ Profiling analysis relative to control; type: subcellular
[2] = target: Tyrosine-protein kinase ABL1 (Homo sapiens, UniProt P00519); assay: Inhibition of ABL ACT labeling site in human Huh-7 cell lysate at 1 uM by KiNativ Profiling analysis relative to control; type: subcellular
Sequence of Tyrosine-protein kinase ABL1 (P00519 whole entry): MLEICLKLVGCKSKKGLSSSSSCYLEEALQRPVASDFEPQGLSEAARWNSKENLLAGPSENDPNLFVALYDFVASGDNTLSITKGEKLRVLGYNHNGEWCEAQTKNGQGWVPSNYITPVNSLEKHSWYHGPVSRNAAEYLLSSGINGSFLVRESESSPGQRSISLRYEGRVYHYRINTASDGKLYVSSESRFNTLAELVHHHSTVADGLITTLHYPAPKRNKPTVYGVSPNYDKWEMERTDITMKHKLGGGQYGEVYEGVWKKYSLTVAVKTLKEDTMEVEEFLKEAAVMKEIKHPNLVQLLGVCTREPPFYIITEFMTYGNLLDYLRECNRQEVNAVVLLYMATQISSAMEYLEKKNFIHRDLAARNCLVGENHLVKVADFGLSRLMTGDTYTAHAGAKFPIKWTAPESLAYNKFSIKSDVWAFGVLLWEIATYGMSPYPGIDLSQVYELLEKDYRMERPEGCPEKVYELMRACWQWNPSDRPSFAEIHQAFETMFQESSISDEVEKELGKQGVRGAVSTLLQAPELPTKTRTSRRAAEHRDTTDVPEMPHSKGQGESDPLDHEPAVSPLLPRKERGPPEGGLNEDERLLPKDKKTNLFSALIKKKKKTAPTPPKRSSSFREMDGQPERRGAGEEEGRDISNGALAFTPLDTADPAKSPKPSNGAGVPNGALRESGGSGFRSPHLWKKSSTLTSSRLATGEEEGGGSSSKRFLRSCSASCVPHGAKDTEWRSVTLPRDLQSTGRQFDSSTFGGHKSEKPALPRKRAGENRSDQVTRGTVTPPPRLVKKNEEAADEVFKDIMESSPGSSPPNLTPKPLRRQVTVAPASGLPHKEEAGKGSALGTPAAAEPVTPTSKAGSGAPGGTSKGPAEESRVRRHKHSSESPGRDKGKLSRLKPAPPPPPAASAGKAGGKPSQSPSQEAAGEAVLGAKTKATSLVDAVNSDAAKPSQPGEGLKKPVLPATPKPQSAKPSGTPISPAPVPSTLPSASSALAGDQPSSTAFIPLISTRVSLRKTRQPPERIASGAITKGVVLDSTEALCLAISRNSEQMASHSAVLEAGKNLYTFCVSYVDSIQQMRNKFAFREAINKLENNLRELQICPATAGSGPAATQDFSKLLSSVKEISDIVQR

[3] = Inhibition of KHS1 Lys2 labeling site in human A-375 cells at 0.5 uM by KiNativ Profiling analysis relative to control; conditions: condition cancer
[4] = target: T1, Aurora kinase C (Homo sapiens) (UniProt Q9UQB9); assay: Inhibition of AurC ATP Loop labeling site in human A-375 cells at 0.5 uM by KiNativ Profiling analysis relative to control; type: cell-based
T1 sequence (whole entry): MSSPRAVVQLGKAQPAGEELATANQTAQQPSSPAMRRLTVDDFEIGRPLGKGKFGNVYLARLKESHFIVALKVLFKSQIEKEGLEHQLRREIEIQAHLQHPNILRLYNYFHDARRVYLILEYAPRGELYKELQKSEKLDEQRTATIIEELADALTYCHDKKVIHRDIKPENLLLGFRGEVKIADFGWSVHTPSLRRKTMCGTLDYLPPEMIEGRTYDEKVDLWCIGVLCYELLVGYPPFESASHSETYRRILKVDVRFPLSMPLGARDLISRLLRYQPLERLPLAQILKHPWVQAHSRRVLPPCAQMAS
In short: (§1)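 Live A375 melanoma cells were treated with compound at 5 or 0.5 μM, then lysed. The lysates were labeled with a lysine-reactive ATP or ADP-biotin probe. Kinase protection from probe labeling was measured by KiNativ.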

[5] = target: Cyclin-dependent kinase 2 (Homo sapiens) (UniProt P24941); assay: Inhibition of CDK2 Lys2 labeling site in human A-375 cells at 0.05 uM by KiNativ Profiling analysis relative to control; type: cell-based
[6] = target: Ribosomal protein S6 kinase alpha-3 (Homo sapiens) (UniProt P51812); assay: Inhibition of RSK2 domain2 Lys2 labeling site in human A-375 cells at 0.05 uM by KiNativ Profiling analysis relative to control; type: cell-based
Sequence of Ribosomal protein S6 kinase alpha-3 (Homo sapiens) (P51812 whole entry, the tested form may be a part): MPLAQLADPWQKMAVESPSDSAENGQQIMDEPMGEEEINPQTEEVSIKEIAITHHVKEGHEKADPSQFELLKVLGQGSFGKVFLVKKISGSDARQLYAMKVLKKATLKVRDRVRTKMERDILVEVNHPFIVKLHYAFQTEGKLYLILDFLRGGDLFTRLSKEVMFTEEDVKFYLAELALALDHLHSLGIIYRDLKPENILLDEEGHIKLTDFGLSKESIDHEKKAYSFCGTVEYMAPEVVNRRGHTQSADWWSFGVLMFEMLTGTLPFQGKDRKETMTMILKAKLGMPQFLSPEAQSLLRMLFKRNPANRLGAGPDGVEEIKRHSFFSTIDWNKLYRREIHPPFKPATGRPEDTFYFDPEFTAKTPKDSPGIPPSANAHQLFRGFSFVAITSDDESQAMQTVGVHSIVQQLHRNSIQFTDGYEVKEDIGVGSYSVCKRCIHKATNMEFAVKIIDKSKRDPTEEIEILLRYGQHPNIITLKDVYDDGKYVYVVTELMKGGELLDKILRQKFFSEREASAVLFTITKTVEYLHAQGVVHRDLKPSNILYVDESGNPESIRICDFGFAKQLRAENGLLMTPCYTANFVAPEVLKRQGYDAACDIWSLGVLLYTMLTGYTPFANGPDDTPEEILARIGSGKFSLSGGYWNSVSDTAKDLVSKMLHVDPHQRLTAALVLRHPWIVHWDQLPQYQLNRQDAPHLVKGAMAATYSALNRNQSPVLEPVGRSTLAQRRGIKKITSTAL

[7] = target: Aurora kinase B (Homo sapiens) (UniProt Q96GD4); assay: Inhibition of AurB ATP Loop labeling site in human A-375 cells at 0.5 uM by KiNativ Profiling analysis relative to control; type: cell-based; in short: as §1
Sequence of Aurora kinase B (Homo sapiens) (Q96GD4 whole entry, the tested form may be a part): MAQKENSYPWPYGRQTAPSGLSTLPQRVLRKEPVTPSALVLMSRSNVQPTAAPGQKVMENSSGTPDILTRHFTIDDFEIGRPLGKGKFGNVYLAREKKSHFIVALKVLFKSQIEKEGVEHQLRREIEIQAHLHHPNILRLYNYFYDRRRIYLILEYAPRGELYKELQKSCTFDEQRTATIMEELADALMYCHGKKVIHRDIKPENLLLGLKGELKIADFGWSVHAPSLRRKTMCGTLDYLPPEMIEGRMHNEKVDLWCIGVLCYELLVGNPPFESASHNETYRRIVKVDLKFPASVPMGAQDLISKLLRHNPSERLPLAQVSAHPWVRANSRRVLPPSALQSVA

[8] = target: Ribosomal protein S6 kinase alpha-2 (Homo sapiens) (UniProt Q15349); assay: Inhibition of RSK3 Protein Kinase Domain in human A-375 cells at 5 uM by KiNativ Profiling analysis relative to control; type: cell-based
Sequence of Ribosomal protein S6 kinase alpha-2 (Homo sapiens) (Q15349 whole entry, the tested form may be a part): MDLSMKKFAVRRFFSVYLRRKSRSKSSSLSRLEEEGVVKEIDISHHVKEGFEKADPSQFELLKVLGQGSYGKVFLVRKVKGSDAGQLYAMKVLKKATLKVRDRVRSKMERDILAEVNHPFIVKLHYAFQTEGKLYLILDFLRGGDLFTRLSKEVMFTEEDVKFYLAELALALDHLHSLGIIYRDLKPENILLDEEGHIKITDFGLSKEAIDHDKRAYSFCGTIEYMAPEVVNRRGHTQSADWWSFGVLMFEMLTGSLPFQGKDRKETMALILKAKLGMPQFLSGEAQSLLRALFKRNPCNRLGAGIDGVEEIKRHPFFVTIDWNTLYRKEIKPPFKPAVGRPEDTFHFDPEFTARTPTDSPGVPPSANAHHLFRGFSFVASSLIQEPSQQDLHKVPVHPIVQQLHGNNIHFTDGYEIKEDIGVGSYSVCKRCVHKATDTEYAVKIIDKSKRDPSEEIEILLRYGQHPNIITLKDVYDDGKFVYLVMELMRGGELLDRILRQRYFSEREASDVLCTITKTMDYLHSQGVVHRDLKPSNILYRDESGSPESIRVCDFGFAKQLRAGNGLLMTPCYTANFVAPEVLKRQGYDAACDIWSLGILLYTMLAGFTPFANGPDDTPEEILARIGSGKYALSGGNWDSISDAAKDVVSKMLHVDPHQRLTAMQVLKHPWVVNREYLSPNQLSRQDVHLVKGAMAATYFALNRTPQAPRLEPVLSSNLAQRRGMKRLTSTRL
In short: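 Live A375 melanoma cells treated with compound at 5 or 0.5 μM, then lysed. Lysate kinases were labeled with a lysine-reactive ATP or ADP-biotin probe. Inhibition was read as protection of labeling sites from the probe.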

[9] = target: Serine/threonine-protein kinase WNK4 (Homo sapiens) (UniProt Q96J92); assay: Inhibition of Wnk4 ACT labeling site in human A-375 cells at 5 uM by KiNativ Profiling analysis relative to control; type: cell-based
[10] = target: T2, Ephrin type-B receptor 4 (Homo sapiens) (UniProt P54760); assay: Inhibition of EphB4 ACT labeling site in human A-375 cells at 5 uM by KiNativ Profiling analysis relative to control; type: cell-based
T2 sequence (whole entry): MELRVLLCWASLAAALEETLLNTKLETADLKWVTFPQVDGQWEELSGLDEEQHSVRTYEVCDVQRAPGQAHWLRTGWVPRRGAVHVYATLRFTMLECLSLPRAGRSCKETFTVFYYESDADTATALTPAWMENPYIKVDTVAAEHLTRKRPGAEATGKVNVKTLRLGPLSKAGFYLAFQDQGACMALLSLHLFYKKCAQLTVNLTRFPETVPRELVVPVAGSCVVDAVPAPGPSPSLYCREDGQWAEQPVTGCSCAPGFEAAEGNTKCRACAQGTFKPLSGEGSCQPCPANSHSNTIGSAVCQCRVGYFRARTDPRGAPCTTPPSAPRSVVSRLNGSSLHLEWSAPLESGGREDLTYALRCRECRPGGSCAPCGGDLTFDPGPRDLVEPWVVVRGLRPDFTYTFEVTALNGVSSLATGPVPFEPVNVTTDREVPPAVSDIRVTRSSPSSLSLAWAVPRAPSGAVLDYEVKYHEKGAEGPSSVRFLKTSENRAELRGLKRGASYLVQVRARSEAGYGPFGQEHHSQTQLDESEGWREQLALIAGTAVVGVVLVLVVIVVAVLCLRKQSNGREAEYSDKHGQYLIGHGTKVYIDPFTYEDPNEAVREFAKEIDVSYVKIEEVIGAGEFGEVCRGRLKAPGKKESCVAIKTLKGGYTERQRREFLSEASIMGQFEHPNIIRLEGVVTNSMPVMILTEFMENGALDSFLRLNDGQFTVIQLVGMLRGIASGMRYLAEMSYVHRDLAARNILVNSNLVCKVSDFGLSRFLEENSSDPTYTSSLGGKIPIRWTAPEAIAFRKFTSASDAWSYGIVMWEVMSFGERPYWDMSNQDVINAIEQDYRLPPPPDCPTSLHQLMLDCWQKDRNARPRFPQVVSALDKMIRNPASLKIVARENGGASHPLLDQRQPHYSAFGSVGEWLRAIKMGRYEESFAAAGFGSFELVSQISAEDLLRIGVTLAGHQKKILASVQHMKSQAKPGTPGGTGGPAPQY
In short: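 Live A375 melanoma cells were treated with compound at 0.5 or 5 μM, then lysed. Lysates were labeled with a lysine-reactive ATP or ADP-biotin probe. The read-out was protection of each kinase probe-labeling site from labeling, relative to control.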

[11] = target: Tyrosine-protein kinase JAK1 (Homo sapiens) (UniProt P23458); assay: Inhibition of JAK1 domain2 Lys1 labeling site in human A-375 cells at 5 uM by KiNativ Profiling analysis relative to control; type: cell-based
Sequence of Tyrosine-protein kinase JAK1 (Homo sapiens) (P23458 whole entry, the tested form may be a part): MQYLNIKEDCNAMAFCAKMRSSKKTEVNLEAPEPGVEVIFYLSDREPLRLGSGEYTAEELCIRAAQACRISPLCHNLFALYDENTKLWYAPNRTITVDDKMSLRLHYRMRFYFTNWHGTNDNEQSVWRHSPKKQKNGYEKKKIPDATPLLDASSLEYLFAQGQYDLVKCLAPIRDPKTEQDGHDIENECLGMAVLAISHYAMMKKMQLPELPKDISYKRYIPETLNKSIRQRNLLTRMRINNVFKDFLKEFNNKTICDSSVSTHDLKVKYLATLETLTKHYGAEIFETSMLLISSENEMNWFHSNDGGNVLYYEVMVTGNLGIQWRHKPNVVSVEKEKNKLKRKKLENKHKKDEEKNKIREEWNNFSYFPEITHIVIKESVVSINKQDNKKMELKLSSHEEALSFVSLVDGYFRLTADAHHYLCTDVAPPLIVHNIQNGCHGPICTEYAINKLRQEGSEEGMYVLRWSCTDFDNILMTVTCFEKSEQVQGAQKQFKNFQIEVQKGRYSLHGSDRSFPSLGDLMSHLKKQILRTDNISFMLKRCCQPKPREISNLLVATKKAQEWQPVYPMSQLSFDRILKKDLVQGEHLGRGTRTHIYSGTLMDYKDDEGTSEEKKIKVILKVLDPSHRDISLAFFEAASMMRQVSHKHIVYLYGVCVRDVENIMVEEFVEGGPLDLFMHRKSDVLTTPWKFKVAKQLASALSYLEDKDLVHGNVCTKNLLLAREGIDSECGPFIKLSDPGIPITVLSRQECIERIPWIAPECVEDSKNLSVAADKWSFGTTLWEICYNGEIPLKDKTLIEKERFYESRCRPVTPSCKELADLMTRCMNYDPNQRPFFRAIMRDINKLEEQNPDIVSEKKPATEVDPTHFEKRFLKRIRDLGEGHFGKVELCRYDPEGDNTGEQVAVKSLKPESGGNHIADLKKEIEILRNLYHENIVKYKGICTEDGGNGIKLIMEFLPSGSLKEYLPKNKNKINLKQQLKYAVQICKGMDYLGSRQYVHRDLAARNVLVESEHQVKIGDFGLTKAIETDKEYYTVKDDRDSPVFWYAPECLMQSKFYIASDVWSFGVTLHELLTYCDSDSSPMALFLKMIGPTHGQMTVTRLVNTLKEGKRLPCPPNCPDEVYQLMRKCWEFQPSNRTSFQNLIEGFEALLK

[12] = target: Serine/threonine-protein kinase WNK1 (Homo sapiens) (UniProt Q9H4A3); assay: Inhibition of Wnk1 ACT labeling site in human A-375 cells at 5 uM by KiNativ Profiling analysis relative to control; type: cell-based

| Structure (SMILES) | inhibition [1] | inhibition [2] | inhibition at 0.5 µM [3] | inhibition [4] | inhibition [5] | inhibition [6] | inhibition [7] | inhibition [8] | inhibition [9] | inhibition [10] | inhibition [11] | inhibition [12] |
| --- | --- | --- | --- | --- | --- | --- | --- | --- | --- | --- | --- | --- |
| CNc1cc(Oc2cc(C(=O)Nc3cc(N4CCN(C)CC4)cc(C(F)(F)F)c3)ccc2C)ncn1 | 49.4% | 49.4% |  |  |  |  |  |  |  |  |  |  |
| CCN1CCN(Cc2ccc(NC(=O)c3ccc(C)c(/C=C/c4cnc5[nH]ccc5c4OC)c3)cc2C(F)(F)F)CC1 |  |  | 36% | 30.2% | 13.3% | 0.3% | 30.2% | 20% | -4.5% | > 90% | 73.4% | -4.5% |
| CNc1cc(Oc2cc(C(=O)Nc3cc(-n4cnc(C)c4)cc(C(F)(F)F)c3)ccc2C)ncn1 | 59.7% | 59.7% |  |  |  |  |  |  |  |  |  |  |
| CCN1CCN(Cc2ccc(NC(=O)c3ccc(C)c(Oc4ccnc5[nH]ccc45)c3)cc2C(F)(F)F)CC1 |  |  | -0.3% | 31.2% | 16.2% | 2.2% | 31.2% | 5.8% | 14.4% | -4.2% | 97.6% | 14.4% |
